Source: PubChem (several laboratories)
Compounds with a hit are over-represented: about 2.2% of the library has one in this group of screens.
Env fusion inh – inhibitors of HIV-1 Env-driven cell-cell fusion, primary screen, HeLa-JRFL effector, CEM21 target cells, luciferase. inhibition, % at 12.3 µM. 360,000 compounds, 1.1% hits;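 active = mean replicate inhibition score of at least 50 and every replicate individually at or above 50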;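 also: 0% = plate neutral controls and 100% = maraviroc near 300 nM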
NR2E3 ag-1 – inhibitors of NR2E3-RetCOR corepressor binding, primary screen, NR2E3 agonist project, biochemical, TR-FRET, GST-NR2E3, biotin-RetCOR | AID 2300, 2010 | Photoreceptor-specific nuclear receptor (Homo sapiens), Q9Y5X4 | inhibition of corepressor binding, % at 4.78 µM | 320,000 compounds, 0.12% hits | 1536-well;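 active = percent inhibition above the cutoff of mean plus 3 SD of all tested compounds, set per screening campaign, cut at about 20% in these data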;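 also: 0% = DMSO wells and 100% = biotin wells as full block of FRET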
Target sequence (Q9Y5X4 whole entry, looked up): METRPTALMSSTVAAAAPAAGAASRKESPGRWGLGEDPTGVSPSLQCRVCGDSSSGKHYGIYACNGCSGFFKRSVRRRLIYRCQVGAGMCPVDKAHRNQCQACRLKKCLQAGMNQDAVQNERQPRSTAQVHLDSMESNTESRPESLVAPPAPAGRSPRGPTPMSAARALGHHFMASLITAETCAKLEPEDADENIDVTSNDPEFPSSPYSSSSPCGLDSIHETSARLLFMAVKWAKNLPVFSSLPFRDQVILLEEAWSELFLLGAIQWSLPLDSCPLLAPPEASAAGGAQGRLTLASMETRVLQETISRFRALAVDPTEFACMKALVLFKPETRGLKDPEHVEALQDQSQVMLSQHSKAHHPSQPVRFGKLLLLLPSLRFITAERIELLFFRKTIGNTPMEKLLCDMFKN
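Test system: GST-NR2E3 and biotin-RetCOR proteins | Quantity: 1.35 nM GST-tagged NR2E3 final | Medium: Tris pH 7.5 | Also added: 7 nM biotin-RetCOR | Dosing: Compound at 4.8 µM, single dose | Timing: 5 h at 4 °C | Detection: Time-resolved FRET | Read-out basis: Percent inhibition | Benchmarks: Biotin wells as high control, 0.6% DMSO wells as low control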
NR2E3 ag-2 – NR2E3 agonists in two-hybrid cells, primary screen, cell-based, luminescence, CHO-S, Gal4-NCOR/VP16-NR2E3. Photoreceptor-specific nuclear receptor (Homo sapiens), Q9Y5X4. luciferase. inhibition of corepressor binding, % at 3.98 µM. 360,000 compounds, 0.35% hits. AID 602229, 2012;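 active = inhibition above the mean of all tested compounds plus 3 SD, cut at about 70% in these data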;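 also: 0% = DMSO with NR2E3 transfected cells and 100% = cells lacking NR2E3 construct; higher means lower luciferase signal from less NR2E3 corepressor binding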
V-ATPase pH – regulators of yeast V-ATPase proton pumping, primary screen, pHLuorin cytosolic pH fluorescence | S. cerevisiae | response, % at 10 µM | 350,000 compounds, 0.37% hits; in the data active = response mostly above about 7.3%, no sharp cut-off; inactive = mostly below about 5.4%; also: actives read high
GAA850 FXN act – FXN promoter activators, primary screen, cell-based, luciferase luminescence, HEK293 lucGAA850; HEK293 lucGAA850 FXN promoter luciferase reporter, 24 h; percent of 10 µM SAHA response; activation, % at 6 µM; 360,000 compounds, 0.56% hits; AID 540364, 2011;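 active = activation above the average of all compounds screened plus 3 SD, cutoff fixed separately per campaign, cut at about 7.5% in these data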;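 also: 0% = DMSO wells and 100% = 10 µM SAHA wells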
GalR3 antagonist – GalR3 antagonists in HEK293 cells, primary screen, cell-based, fluorescence readout; HEK293 GalR3-CNG cAMP membrane potential fluorescence; galR3 body fused to GalR1 C-terminus; Galanin receptor type 3 (Homo sapiens), O60755; inhibition, % at 3 µM; 360,000 compounds, 0.44% hits;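 active = inhibition above the screen-wide average plus 3 SD, cut at about 13% in these data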;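 also: forskolin and galanin both at EC90 stimulate the cells; cAMP rise reported by CNG channel membrane potential dye signal; 0% = forskolin plus galanin with DMSO and 100% = forskolin alone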
NR2E3 agonist cf – NR2E3 agonists, confirmation, biochemical, TR-FRET; 360 compounds, 39% hits; activation (reported as inhibition), % at 3.98 µM; AID 2379, 2010; cell-free NR2E3 corepressor release, 5 h; shares compounds with NR2E3 ag-1; in the data active = activation above about 20%
PPARg-NCOR2 ag – agonists of PPARg-NCOR2 corepressor interaction, counter-screen for NR2E3 agonist project, biochemical, TR-FRET | shares compounds with NR2E3 ag-1 | TR-FRET PPARg-NCOR2 coregulator interaction | inhibition, % at 3.98 µM | 360 compounds, 45% hits; in the data active = inhibition above about 20%;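 also: 0% = DMSO vehicle and 100% = wells without protein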
The depositor's hits bear a star; . = no result given; [ ] = dose if it differs, or a comment.

SMILES	Env fusion inh	NR2E3 ag-1	NR2E3 ag-2	V-ATPase pH	GAA850 FXN act	GalR3 antagonist	NR2E3 agonist cf	PPARg-NCOR2 ag
C[C@H](CO)N1C[C@H](C)[C@H](CN(C)C(=O)Nc2cccc3ccccc23)Oc2ccc(NC(=O)CCC(F)(F)F)cc2C1=O	-2[16.7 µM]	.	.	.	.	.	.	.
FC(F)(F)c1nc(-c2ccncc2)ncc1-c1nnnn1-c1ccccc1	-18	0	15	0	0	-2	.	.
c1ccc2c(c1)CCCC2C1=NCCN1 (stereo not drawn)	11	3	-10	3	-1	-3	.	.
C[C@@H]1CN([C@@H](C)CO)C(=O)c2cc(-c3cccnc3)cnc2O[C@H]1CN(C)C	-13[16.7 µM]	.	.	.	.	.	.	.
CCCCC1=CC2=C(c3ccco3)C(=O)C(C)(OC(=O)c3ccc(OC)cc3)C(=O)C2=CN1c1ccc(OC)cc1 (stereo not drawn)	-10	34*	-20	-2	1	-4	-3	5
O=C(Nc1ccc(F)cc1)N[C@@H]1CC[C@H](CCn2cc(C3(O)CCCC3)nn2)O[C@H]1CO	-6[16.7 µM]	.	.	.	.	.	.	.
C[C@H]1CN([C@@H](C)CO)S(=O)(=O)c2ccc(C3=CCCC3)cc2O[C@H]1CN(C)S(=O)(=O)c1ccc(F)cc1	24[16.7 µM]	.	.	.	.	.	.	.
CC(C)CC(COCc1ccc(Cl)cc1)N1CCN(C(=O)c2cccc(C(F)(F)F)c2)CCC1=O (stereo not drawn)	-5	4	9	-5	0	-7	.	.
COc1cccc(NC(=O)N[C@@H]2C=C[C@@H](CC(=O)NCc3ccccn3)O[C@@H]2CO)c1	-41[16.7 µM]	.	.	.	.	.	.	.
O=C(C1=C(O)C(=O)N(CCN2CCOCC2)C1c1cccs1)c1cc2ccccc2o1 (stereo not drawn)	1	30*	-33	-5	1	1	31*	34*
CN(C)CCSc1nnc(-c2ccccc2)o1	-52	1	-34	7	4	-5	.	.
CCCCc1nnc(NC(=O)CSc2nc(O)c(Cc3ccccc3)c(=O)[nH]2)s1	5	26*	27	1	1	3	-6	-5
O=C(C1=C(O)C(=O)N(CCN2CCOCC2)C1c1cccnc1)c1cc2ccccc2o1 (stereo not drawn)	-34	32*	-2	3	1	-5	5	4
CN(C(=O)c1ccc(NC(=O)Cc2ccc(NC(=O)C3CCN(C(=O)C4CCCC4)CC3)cc2)cc1)C1CC1	22	25*	16	0	-1	-5	15	-5
C#CCN1[C@H](/C=C/C2CC2)[C@H](Cc2ccccc2)OC(=O)[C@@H]1Cc1ccccc1	-12[16.7 µM]	.	.	.	.	.	.	.
CNC[C@@H]1OCCCC[C@@H](C)Oc2ccc(N(C)C)cc2C(=O)N([C@H](C)CO)C[C@H]1C	6[16.7 µM]	.	.	.	.	.	.	.
COc1ccc(C(=O)NNC(=O)C(Cc2ccc(O)cc2)NC(=O)c2ccccc2NC(=O)c2ccc(OC)cc2)cc1 (stereo not drawn)	-11	40*	13	-3	-2	5	22*	-5
COc1ccc(-n2c(=S)[nH]c3c(oc4ccccc43)c2=O)cc1	-14	53*	-35	-2	1	1	39*	38*
CO[C@@H]1CN(C)C(=O)c2ccc(NC(C)=O)cc2OC[C@@H](C)N(Cc2ccccc2F)C[C@H]1C	-24[16.7 µM]	.	.	.	.	.	.	.
CCc1cccc(NC(=O)Cn2c(=O)c3cccn3c3ccccc32)c1	6	26*	-4	-6	2	-10	10	12
Cc1onc(-c2c(F)cccc2Cl)c1C(=O)Nc1nccs1	5	0	-13	4	0	-7	.	.
S=C(c1ccc(-c2cccc(Cl)c2)o1)N1CCCCC1	-103	30*	-149	1	8	-4	17	11
CCOC(=O)c1sc2nc3c(SCCC#N)cc(C(=O)c4cc(F)ccc4O)cn3c(=O)c2c1C	35	-2	-17	-6	2	5	.	.
O=C(O)CCCC[C@@H]1SC[C@@H]2NC(=O)N[C@@H]21	.	93*	7	5	-1	-2	94*	94*
Cc1ccc(C2C(C#N)=C(N)SC(N)=C2C#N)o1	.	32*	.	.	.	.	24*	35*
SMILES	Env fusion inh	NR2E3 ag-1	NR2E3 ag-2	V-ATPase pH	GAA850 FXN act	GalR3 antagonist	NR2E3 agonist cf	PPARg-NCOR2 ag
Cc1c(N2C(=O)c3ccc4c5c(ccc(c35)C2=O)CC4)c(=O)n(-c2ccccc2)n1C	.	21*	-7	-2	-1	.	26*	14
CCC(=O)N(C)C[C@H]1Oc2cc(C#Cc3ccccc3)ccc2S(=O)(=O)N([C@@H](C)CO)C[C@H]1C	3[16.7 µM]	.	.	.	.	.	.	.
C[C@@H]1CN([C@@H](C)CO)C(=O)c2c(c3ccccc3n2C)-c2ccccc2CO[C@H]1CN(C)C(=O)CCC(F)(F)F	33[16.7 µM]	.	.	.	.	.	.	.
CC(=O)Nc1ccccc1OCC(=O)NC(C)c1ccccc1 (stereo not drawn)	17	-4	-17	3	0	-1	.	.
N#Cc1c(NC(=O)c2ccc(Br)o2)n(-c2ccccc2)c2nc3ccccc3nc12	7	24*	2	-2	2	-5	38*	54*
O=C(O)CCCN1C(=O)/C(=C/C=C/c2ccco2)SC1=S	14	32*	-12	0	0	-4	-6	20*
O=C(COc1ccccc1)Nc1nc(-c2cccs2)cs1	.	0	-21	4	3	-7	.	.
O=C(O[C@@H]1OC2COC(=O)c3cc(O)c(O)c(O)c3-c3c(cc(O)c(O)c3O)C(=O)O[C@@H]([C@H]1O)[C@@H]2O)c1cc(O)c(O)c(O)c1	.	24*	-5	1	0	.	14	-6
CCN(CC)S(=O)(=O)c1ccc(N2CCOCC2)c(NC(=O)c2ccccc2)c1	.	-2	-16	-1	1	-1	.	.
